High-throughput results deposited in PubChem BioAssay by several laboratories.
An excerpt weighted towards active compounds, which were near 9.4% of everything screened.
Beta cell apopt – beta cell apoptosis inhibition; protection from apoptosis, % (test concentration not listed); hit rate 0.8% among 300,000; INS-1E cytokine-induced death, ATP luminescence, 48 h; percent of positive-control rescue, neutral wells zero;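 active = Every replicate reaches about 75%, or at least half do and their mean reaches it too, limit read from the data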;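 also: 0% = cytokine-treated negative control wells and 100% = positive control rescue; higher means more ATP so stronger rescue from cytokine killing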
CSC inhib – blocks cancer stem cells. cancer stem cell-like cells viability, luminescence. inhibition, % at 7.5 µM. hit rate 1.1% among 300,000. AID 2717; in the data active = inhibition above about 75%; tested in HMLE shEcad cells
SKKanGAS inh – SKKanGAS growth inhibition; inhibition, % at 7.5 µM; S. pyogenes SKKanGAS, kanamycin growth, BacTiter-Glo, 6 h; hit rate 1.3% among 300,000;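 active = mean replicate score, as percent of positive control median, at least 50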;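 also: strain carries kanamycin resistance gene driven by streptokinase promoter and grows in 40 µg/ml kanamycin; loss of luminescence reflects streptokinase promoter inhibition or plain growth inhibition; 0% = median of DMSO wells and 100% = positive control at its reference dose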
L major viab – Leishmania major promastigote growth inhibition. Leishmania major promastigotes, resazurin fluorescence viability. inhibition, % at 10 µM. hit rate 9% among 200,000; in the data active = inhibition above about 50%;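 also: promastigotes grown with compound for 44 hours at 28 °C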
T cruzi inh – T. cruzi replication inhibition. inhibition, % (test concentration not listed). T. cruzi beta-gal in NIH3T3, luminescence, 90 h. hit rate 1.4% among 300,000;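 active = mean inhibition across valid replicates above about 55%, limit read from the data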;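 also: signal also drops with host cell toxicity which is not excluded here; 0% = plate median of DMSO wells and 100% = zero luminescence signal; higher percent means less beta-gal luminescence so fewer parasites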
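System: NIH/3T3 fibroblasts plus reporter T. cruzi. Medium: DMEM plus 2% FBS. Probe or stimulus: 5000 reporter trypomastigotes per well. Compound: single 50 nL compound addition per well in DMSO. Incubation: co-culture of at least 90 h after 3 h attachment. Detection: GalScreen β-gal luminescence, detergent lysis, 60 min. Evaluation: parasite load inhibition, %.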
Mdm2-MdmX inh – inhibitors of human Mdm2/MdmX interaction; SaOS-2 split-luciferase Mdm2/MdmX complementation, luminescence; inhibition, % at 8 µM; hit rate 3% among 330,000; AID 485346;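 active = inhibition of at least 50% at 8 µM in the primary screen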
Numbers without * were called inactive; · = no result given.

SMILES	Beta cell apopt	CSC inhib	SKKanGAS inh	L major viab	T cruzi inh	Mdm2-MdmX inh
Cc1ncc(CN2CCCC(C(=O)c3cccc(Cl)c3)C2)s1 (stereo unspecified)	0	3	3	85*	8	3
CCOC(=O)C(O)(c1ccc(NC(=O)Oc2ccccc2)cc1)C(F)(F)F (stereo unspecified)	-1	-3	32	0	-4	9
CCN(C(=O)Oc1ccccc1)c1ccc(C(O)(C(=O)OC)C(F)(F)F)cc1 (stereo unspecified)	-6	3	-1	99*	-3	26
c1ccc2c(CN3CCCCCCC3)c[nH]c2c1	104*	7	-3	98*	70*	-3
CCCCc1nc(N2CCNCC2)c(C#N)c2c1CSC(C)(C)C2	4	-6	-6	97*	37	9
O=[N+]([O-])c1cccc(O)c1	5	-8	·	·	·	-19
Cn1c(O)c(/C=C2\N=c3ccccc3=C2CCNC(=S)NC2CC2)c(=O)n(C)c1=O	·	·	-7	·	-9	6
CCCn1ncc(CN2CCCC(C(=O)c3cccc(OC)c3)C2)c1C (stereo unspecified)	-7	3	10	29	68*	8
Cn1c(O)c(/C=N/c2ncccn2)c(=O)n(C)c1=O	-7	1	0	78*	7	-7
CC(C)Oc1ccc(CCN)cc1Cl	1	9	2	26	1	-17
CCOC(=O)C(O)(c1ccc(NC(=S)NC(=O)c2ccc(Cl)cc2Cl)cc1)C(F)(F)F (stereo unspecified)	·	·	29	67*	25	27
O=Cc1c(C(=O)O)n(Cc2ccc(F)cc2Cl)c2ccccc12	6	-3	3	·	-6	-22
O=c1nc(/C=C/c2ccc(Cl)cc2Cl)cc(C(F)(F)F)[nH]1	6	108*	0	·	15	18
O=P1(N(CCCl)CCCl)NCCCO1 (stereo unspecified)	3	-21	-3	·	-14	4
CC[C@H]1CN(C)CCc2c([nH]c3ccccc23)C(=O)C[C@@H]1/C(=C\OC)C(=O)OC	-3	-7	-1	·	29	2
CCCCn1c(N)c(C(=O)NCc2cccs2)c2nc3ccccc3nc21	-12	41	38	9	55*	47
O=C(Nc1cccc(Br)c1)c1c(O)c2c(n(Cc3ccccc3)c1=O)CCCC2	-7	-11	-6	·	-10	12
COC(=O)C(C)Oc1cc(C)cc2oc(=O)c3c(c12)CCCC3 (stereo unspecified)	4	23	6	14	3	17
CN1CCN(c2nc3c(c(=O)[nH]2)CCC3)CC1	-1	-13	-6	·	-8	14
CCc1cc(=O)oc2cc(OCC(=O)N3C[C@H]4C[C@@H](C3)c3cccc(=O)n3C4)ccc12	-8	-8	0	·	-6	22
COc1ccc2cc(C(=O)C3CCCN(C4CCOCC4)C3)ccc2c1 (stereo unspecified)	1	48	-3	99*	12	4
Cc1nc2cc(C(F)(F)F)ccc2n1C1CCN(Cc2nnnn2CCc2ccccc2)CC1	3	0	2	98*	-1	3
C=CCN1C(=O)NC(=O)/C(=C/c2cc3c4c(c2)CCCN4CCC3)C1=O	1	2	1	93*	-8	5
O=C(O)COc1ccc(Cl)cc1Cl	-6	-27	-6	·	-10	-5
CCOC(=O)Cn1cc([N+](=O)[O-])nc1[N+](=O)[O-]	-14	-6	-2	99*	14	-2
SMILES	Beta cell apopt	CSC inhib	SKKanGAS inh	L major viab	T cruzi inh	Mdm2-MdmX inh
O=C(c1ccc2c(c1)OCO2)C1CCCN(CC2CCCCC2)C1 (stereo unspecified)	2	·	17	91*	27	-9
CCOC(=O)C(O)(c1ccc(N(CC)S(=O)(=O)c2ccccc2)cc1)C(F)(F)F (stereo unspecified)	4	-3	-6	100*	1	4
CN1CCC(OC(=O)C2c3ccccc3Oc3ccccc32)CC1	-4	-2	6	86*	45	27
COc1ccc(-c2cc(=NCCC(=O)O)c3cc(C)ccc3o2)cc1	·	·	7	62*	-4	·
Cc1cc(OCC(=O)NCc2cccnc2)c2c3c(c(=O)oc2c1)CCCC3	·	-8	20	·	9	-13
CCSc1cc(C2C(C#N)=C(N)Oc3n[nH]c(C)c32)c(C)o1 (stereo unspecified)	-2	-13	2	94*	0	44
NC(=S)c1cn(C2OC(CO)C(O)C2O)c2ncnc(N)c12 (stereo unspecified)	47	56	7	·	48	·
